Only some compounds are listed: those with a hit (about 2.2% of all), similar ones and a draw of the others.
VIM-2 inhibitor: VIM-2 metallo-beta-lactamase inhibitors, primary screen, biochemical, epi-absorbance readout, Pseudomonas aeruginosa enzyme | purified VIM-2, nitrocefin hydrolysis, epi-absorbance fluorescence | inhibition, % at 5.6 µM | hit rate 0.89% among 290,000;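 active = inhibition above the mean of all tested compounds plus 3 SD, cutoff set per screening run, cut at about 7.5% in these data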;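 also: red hydrolysis product quenches plate fluorescence so inhibitors raise well fluorescence; 0% = enzyme with DMSO and 100% = DMSO without enzyme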
IMP-1 inhibitor: IMP-1 metallo-beta-lactamase inhibitors, primary screen, biochemical, epi-absorbance readout, Pseudomonas aeruginosa enzyme | inhibition, % at 5.6 µM | AID 1556, 2009 | purified IMP-1, nitrocefin hydrolysis, epi-absorbance fluorescence | hit rate 0.45% among 290,000 | metallo-beta-lactamase IMP-1 (Pseudomonas aeruginosa);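 active = inhibition above the mean plus 3 SD of all compounds in the same screening run, cut at about 4.5% in these data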;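 also: 0% = IMP-1 with DMSO and 100% = DMSO wells lacking enzyme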
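System: purified IMP-1 / Input: IMP-1 dispensed at 0.2 nM / Medium: 50 mM HEPES pH 7.1, 50 µM ZnSO4, 0.05% Brij 35 / Timing: 15 min enzyme–compound preincubation, then 25 min nitrocefin reaction, 25 °C / Technique: plate fluorescence quenching by hydrolysis product, ex 480/em 530 nm / Repeats: singlicate testing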
CR mimetic SO: reduction of superoxide in aged yeast, primary screen, HTS; S. cerevisiae aged cells, superoxide DHE fluorescence; hits give low values; superoxide response (% of plate mean), % at 10 µM; hit rate 0.18% among 330,000; AID 2690, 2010;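 active = superoxide response under a set limit, about three screen SD below normal, cut at about 65% in these data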;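 also: yeast aged for seven days with compound at 30 °C before DHE staining; 100% = average MFI of all compound-treated wells on the plate with controls excluded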
PvdQ inh: P. aeruginosa PvdQ acylase inhibitors, primary screen, biochemical, fluorescence, plate reader and imaging, single point | PvdQ acylase [Pseudomonas aeruginosa LESB58] | purified PvdQ acylase | inhibition, % at 10 µM | hit rate 0.063% among 340,000 | AID 488965, 2010; in the data active = inhibition above about 30%, passing the limit was not always enough;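 also: 0% = vehicle neutral wells and 100% = reference inhibitor wells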
PHOSPHO1 inh: PubChem AID 1565; Phosphoethanolamine/phosphocholine phosphatase (Homo sapiens), Q8TCT1; recombinant PHOSPHO1, absorbance phosphatase assay; inhibition, % at 13.3 µM; hit rate 1.1% among 290,000; in the data active = inhibition above about 60%
Target sequence (Q8TCT1 whole entry, looked up): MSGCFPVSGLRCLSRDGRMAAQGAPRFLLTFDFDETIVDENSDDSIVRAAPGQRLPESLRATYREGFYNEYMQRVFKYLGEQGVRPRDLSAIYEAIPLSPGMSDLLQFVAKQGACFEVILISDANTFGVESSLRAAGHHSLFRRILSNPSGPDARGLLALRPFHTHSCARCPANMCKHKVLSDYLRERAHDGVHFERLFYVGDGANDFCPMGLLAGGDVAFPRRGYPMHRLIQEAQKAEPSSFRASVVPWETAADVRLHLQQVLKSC
* = called active by the depositor; nt = no result given; ! = a repeat was not active.

SMILES	VIM-2 inhibitor	IMP-1 inhibitor	CR mimetic SO	PvdQ inh	PHOSPHO1 inh
CC(=O)c1c(C)n(-c2ccc(Br)cc2)c2ccc(O)cc12	1.9	-1.5	104.5	-5.5	8.8
COc1ccc2c(Cl)c(C(=O)NN3CCN(C)CC3)sc2c1	8.5*	-0.9	84.4	-3.6	25.6
O=C(CN(CCc1ccccc1)Cc1ccccc1)Oc1ccccc1P(=O)(O)O	11.0*	0.0	110.7	0.0	23.9
Cc1nc2nc(SCC(N)=O)[nH]c2cc1Br	-1.4	-6.2	103.1	-10.4	18.9
CCc1ccc(/C=C/c2c[nH]c3ccccc23)[n+](CC)c1	-3.0	-1.3	116.0	-7.6	0.3
CC(C)OC(=O)C[N+](C)(C)CCN1C(=O)C2C(c3ccccc3)C=CC(c3ccccc3)C2C1=O (stereo not drawn)	1.5	12.8*	97.5	-6.2	24.4
Cc1cc(NC(=O)CSc2nc(-c3ccccc3)nc3c2c(=O)n(C)c(=O)n3C)no1	-0.3	-1.2	137.9	-2.9	15.8
CCN(CC)c1ccc(SS(=O)(=O)O)cc1	-2.8	-3.0	130.2	-10.4	105.8*!
CCc1nnc(NC(=O)CN2C(=O)c3ccccc3C2=O)s1	-6.1	-3.4	87.6	-2.6	74.0*
Cc1cncn1CCc1nc2c3ccccc3nc(=S)n2[nH]1	-0.7	-10.3	nt	nt	nt
O=C(NC1CCS(=O)(=O)C1)/C(=C/c1ccc(Cl)cc1)NC(=O)c1ccccc1 (stereo not drawn)	-2.2	-2.0	93.5	-2.1	180.6*
O=C(NCCCn1ccnc1)C1CCN(S(=O)(=O)c2cc([N+](=O)[O-])ccc2Cl)CC1	nt	nt	114.6	-7.8	nt
CC1(C)Cc2c(C#N)c(N)n(-c3ccccc3)c(=S)c2CO1	-0.7	-1.7	102.2	-8.3	19.7
Cc1cc(C)n2cnnc2n1	-1.3	-3.1	112.3	nt	16.0
O=C(CN1C(=O)NC2(CCSC2)C1=O)N1CCN(c2ccc(F)cc2)CC1 (stereo not drawn)	-0.2	0.8	109.1	-10.8	99.0*
c1ccc(-c2nc3nonc3nc2-c2ccccc2)cc1	-2.6	-1.8	114.8	-9.8	67.4*
Nc1nc(SCC(=O)N2N=C(c3ccc(Cl)cc3)CC2c2ccco2)n[nH]1 (stereo not drawn)	10.8*	-0.7	99.5	-13.1	30.5
Cc1nc2ccc(Nc3nc4cc(S(=O)(=O)N5CCOCC5)ccc4o3)cc2s1	-3.3	-3.4	120.4	6.7	91.5*
O=C(NCCCN1CCCCCC1)c1ccc2c(Cl)c3c(nc2c1)CCCC3	0.5	-3.6	92.9	-8.3	11.2
CC(C)Oc1ccc(CC(=O)NNC(=S)Nc2ccccc2)cc1	-0.5	-1.6	101.6	-11.8	15.9
O=C(Nc1ccc(OC(F)F)cc1)Nc1cccc(C(F)(F)F)c1	-0.8	-2.0	108.4	-11.4	0.2
CC(=O)c1ccc(Nc2cc(C)nc3ccc(C)cc23)cc1	8.4*	-1.3	102.0	-6.8	32.8
Cc1cccc(-c2nnc(SCC(=O)NCc3ccc4c(c3)OCO4)n2C)c1	-0.7	-1.9	102.7	3.4	72.0*
CCN(CC)C(CNC(=O)CSc1nnnn1-c1ccc(C)c(C)c1)c1ccco1 (stereo not drawn)	nt	nt	64.3*	5.8	nt
Cc1ccccc1NC(=S)Nc1cccc2cnccc12	8.0*	-4.0	96.5	-11.7	35.7
SMILES	VIM-2 inhibitor	IMP-1 inhibitor	CR mimetic SO	PvdQ inh	PHOSPHO1 inh
COCC(N)(c1ccccc1)c1nc2ccccc2n1C (stereo not drawn)	9.0*	-2.8	97.0	0.2	-3.3
O=C(C[n+]1cccc(CNC(=O)c2ccc(OC(F)F)cc2)c1)c1ccccc1	-0.4	-1.4	96.3	0.6	61.0*
Cc1ccc(N(C(=O)C(F)(F)F)C(C(=O)NC2CCCCC2)c2cccs2)cc1C (stereo not drawn)	-3.2	-2.4	107.0	3.0	60.5*
O=C(N/N=C/c1ccccc1F)c1cc2c(ccc3ccccc32)o1	-1.3	5.0*	113.5	-15.6	7.5
O=C(Nc1ccc(F)c(F)c1)c1cc(S(=O)(=O)N2CCN(c3ccccn3)CC2)ccc1F	0.7	4.6*	91.0	-5.7	8.2
CC[N+]1(C)CCC(O)(c2ccc(OC)cc2)C(C(=O)c2ccc(OC)cc2)C1 (stereo not drawn)	nt	nt	nt	-13.3	nt
CCN(CC)S(=O)(=O)c1ccc(OCC(=O)NC(=O)Cc2ccccc2)c([N+](=O)[O-])c1	nt	nt	106.1	-2.2	nt
COc1ccccc1C(=O)NCCC(=O)NCc1ccncc1	nt	nt	102.3	-14.7	nt
